Insulin prom up: insulin promoter activators in MIN6 cells, imaging, high-content screening, mouse beta cells; MIN6 insulin promoter-GFP reporter; stronger effect = higher value; actives 0.3% (n = 190,000); z-score at 5 µM;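 active means z-score above 3 at 5 µM with at least 500 cells counted in the well; inconclusive means wells under 500 cells, flagged as cytotoxic or low count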
b-catenin transl: modulators of beta-catenin nuclear translocation, primary screen, imaging, HeLa cells, immunofluorescence, high-content | nuclear translocation activity, % at 5 µM | actives 0.3% (n = 190,000) | AID 1665, 2009;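 active means nuclear translocation activity above 50% at 5 µM, with a well cell count of 50 or more; inconclusive means wells under 50 cells across six images, flagged as toxic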;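 further: per-cell ratio of nuclear to cytoplasmic median beta-catenin stain intensity; plate controls were DMSO negative control for no effect and GSK-3 inhibitor IX positive control for full effect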
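Test system: HeLa cells, endogenous beta-catenin; Compound: single 5 µM dose plus 0.02–20 µM confirmation series; Times: compound exposure 24 h at 37°C; Signal: fluorescence imaging of beta-catenin antibody stain plus DAPI; Read-out: % activation, nuclear-to-cytoplasmic median beta-catenin signal ratio per cell.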
MT stabilizer: microtubule stabilizers in HeLa cells, primary screen, imaging, high-content imaging; HeLa tubulin immunostaining HCS, 24 h; share of cells brighter than vehicle mean+2SD; % tubulin-high responders, % at 10 µM; AID 2205, 2009; actives 0.83% (n = 200,000);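 active means plate Z-score above 3 for both tubulin-high and condensed-nucleus cell shares, with cell loss under 80%, at 10 µM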;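 further: anti alpha tubulin signal scored within the nucleus-defined area of each cell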
Autophagy mod: autophagy modulators in MEF cells, primary screen, imaging, high-content, MEF GFP-LC3; MEF GFP-LC3 puncta imaging; test concentration mostly 10 µM; calls only at 10 µM (by protocol); actives 0.98% (n = 190,000);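 active means percentage of spot-positive cells more than 3 SD above its plate mean, without a fluorescence outlier flag or 80% toxicity; inconclusive means no clear call, values can overlap the other calls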;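 further: spot-positive cell cutoff set from DMSO-treated cells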
* hit, by the source's call; i = inactive; ? = inconclusive; · = no result given; + = active, no number. Hits are enriched below; roughly 1.9% of the tested compounds scored in any of these assays.

SMILES | Insulin prom up | b-catenin transl | MT stabilizer | Autophagy mod
O=C(CSc1nc2ccccc2n1S(=O)(=O)c1ccccc1)N1CCCC1 | -0.42 | 0 | 6 | i
Cc1ccc(OCCN2C(=O)C(=O)c3cc(C)ccc32)cc1 | · | 0 | 1 | +
Cc1ccc(N2C(=O)c3cccc4c([N+](=O)[O-])ccc(c34)C2=O)c2cccnc12 | 0.95 | 52* | · | ·
CC(=O)N1CC[n+]2c(-c3ccc(Cl)cc3)csc21 | -0.39 | -1 | 3 | +
Cn1cc(-c2nnc(-c3ccccc3)o2)c2ccccc21 | 1.9 | 1 | 3 | i
c1cn2cc(CN3CCOCC3)nc2s1 | 0.67 | -5 | 2 | i
Cc1nc2c(oc3ccccc32)c(=O)o1 | 4.2* | 2 | 2 | i
O=C(N/N=C/c1cccnc1)C(O)c1ccccc1 (stereo not drawn) | 0.47 | 3 | 3 | i
Cc1cccc(C(=O)N2CCC(Cc3ccccc3)CC2)c1[N+](=O)[O-] | -0.38 | 0 | 2 | i
Cn1c(CSCc2ccc(Cl)cc2)n[nH]c1=S | -0.03 | 1 | 3 | i
COc1cccc(CNc2ccc([N+](=O)[O-])c(NCC(=O)O)n2)c1 | · | 0 | 3 | i
CC(C)[C@H](NC(=O)c1ccccc1)C(=O)OCC(=O)NCc1ccc(F)cc1 | 0.57 | 1 | 3 | i
CC(/C=C/C(=O)c1ccc(C)cc1)=C\c1ccccc1 | 0.72 | 0 | 3 | i
C=CCNC(=O)C1CC2Cn3c(nc4cc5ccccc5cc43)C2N1C (stereo not drawn) | 4.4* | -3 | · | ·
COc1cc(NC(=S)NC(=O)c2ccco2)ccc1NC(=O)C(C)C | 0.36 | 0 | 6 | i
O=C(Nc1cccc(Cl)c1)Nc1nnc(CSCCOc2ccc(Cl)cc2)s1 | · | 0 | 3 | i
Cc1cc(NC(=O)CSc2nnc3c(C)cc4c(C)ccc(C)c4n23)no1 | 0.14 | 94* | 57* | i
Nc1[nH]ncc1-c1ccc(Cl)cc1 | 0.02 | -2 | 2 | +
O=c1cc(N2CCN(c3ccccc3Cl)CC2)[nH]c(=O)n1Cc1ccc(F)cc1 | 1.1 | 1 | · | ·
O=C(NNC(=O)C(O)(c1ccccc1)c1ccccc1)C1CC1 | 0.86 | -1 | 1 | i
c1cncc(-c2nc(N3CCOCC3)c3c4c(sc3n2)CCC4)c1 | -0.24 | -4 | 7 | i
C(=C\c1ccccc1)/CSc1nnc(-c2ccncc2)n1Cc1ccco1 | -0.65 | -6 | 4 | i
S=c1[nH]nc(-c2cc(-c3ccccc3)n[nH]2)n1/N=C/c1cccc(Cl)c1 | -0.05 | -5 | · | ·
CN(C)/C=C/C(=O)c1cccc([N+](=O)[O-])c1 | 0.63 | -2 | 2 | +
CCn1c2ccccc2c2nnc(SCC(=O)Nc3cc(C)on3)nc21 | 4* | 2 | 3 | i
SMILES | Insulin prom up | b-catenin transl | MT stabilizer | Autophagy mod
Cc1ccc(/C=C/C(=O)OCC(=O)Nc2cccc(S(=O)(=O)N(C)C)c2)o1 | -0.02 | 2 | 2 | i
CS(=O)(=O)c1nc(-c2ccc(Br)cc2)cc(-c2ccccc2)c1C#N | · | · | 44 | +
CCOc1ccc(NS(=O)(=O)c2ccc(OCC)c3ncccc23)cc1 | 0.47 | -1 | 44* | i
CC12CCC(=O)N1C(C(=O)OCC(=O)Nc1cc(S(=O)(=O)N3CCCCC3)ccc1Cl)CS2 (stereo not drawn) | · | -1 | 3 | i
O=[N+]([O-])c1ccc(N/N=C/c2ccc(O)c(O)c2O)c(S(=O)(=O)N2CCOCC2)c1 | -0.04 | 2 | 4 | i
CCOC(=O)C1CCCN(CCC(=O)Nc2cccc(C)c2)C1 (stereo not drawn) | 0.41 | 1 | 2 | +
COc1ccc2c(c1)C(C)=CC(C)(C)N2S(=O)(=O)c1ccc(C)cc1 | -2.5 | 63* | 9 | i
Cc1nn(-c2ccccc2)c2c1C(c1ccc(O)c(O)c1)N1C(=N2)C(Nc2ccccc2)=Nc2ccccc21 (stereo not drawn) | 0.25 | 1 | 3 | +
CC(CCc1ccccc1)NC(=O)CSc1ccccc1 (stereo not drawn) | 0.02 | -1 | 4 | +
CCCN1C(=O)/C(=C/c2c(NCCCOC(C)C)nc3c(C)cccn3c2=O)SC1=S | · | 3 | 2 | +
Cn1cccc1/C=N/NC(=O)c1cc(-c2cccs2)nc2ccccc12 | 0.54 | 17 | 17* | i
COc1ccc(-c2cc(C(=O)N3CCN(c4ccccc4)CC3)c3ccccc3n2)cc1 | 0.26 | 113* | 17* | i
CNC(=O)N(C1=NCCCCC1)c1ccc(Br)cc1 | -0.03 | 0 | 2 | i
COc1cccc(NC(=O)N2CCCC2)c1 | 0.51 | 0 | 2 | i
CCCN1CC=C2C(C#N)=C(N)C(C#N)(C#N)C(c3cccc(OC)c3OC)C2C1 (stereo not drawn) | · | 2 | 3 | ?
CCN1/C(=C/C(C)=O)Sc2ccc(OC)cc21 | 2.8 | 6 | 13 | i
COc1cc(/C=C2\N=C(c3ccccc3)NNC2=O)cc(OC)c1OC | -0.47 | 65* | · | ·
O=C(NCC1(N2CCOCC2)CCCCC1)c1cccc(S(=O)(=O)N2CCc3ccccc3C2)c1 | -1.6 | 0 | 6 | i
Cc1ccc(N2C(=O)C3NN=C(C(=O)OCc4ccccc4)C3C2=O)c(C)c1 (stereo not drawn) | 0.09 | -1 | 4 | i
CCn1ncc(/C=N/NC(=O)c2ccc3c(c2)OCO3)c1C | -0.13 | 6 | 36* | i
Cn1cc(/C=C2\SC(=S)N(NC(=O)c3cccc(Cl)c3)C2=O)c2ccccc21 | 7.3* | -1 | · | ·
Cc1ccc(C)c(C2=CSC3=NCCN23)c1 | -0.3 | 1 | 2 | ·
Cc1ccc(NC2=CC(=O)CC(c3ccccc3)C2)cc1 (stereo not drawn) | 0.21 | 10 | 20* | i
COc1cnc(SCc2c(Cl)cccc2Cl)nc1Cl | · | · | 1 | +
COc1ccccc1NS(=O)(=O)c1cc(NC(=O)CCC(=O)c2cccs2)ccc1Cl | 0.17 | 0 | 2 | i
NC1=NC2(CCCCC2)N=C(Nc2ccc(F)cc2F)N1 | 0.11 | 1 | 2 | i
Cc1cccc(OCC(O)CN2C(C)(C)CC(O)CC2(C)C)c1 (stereo not drawn) | 1.1 | -1 | 4 | +
Cc1ccc(NC(=O)C2Cc3ccccc3CN2C(=O)c2ccccc2)cc1Cl (stereo not drawn) | 0.16 | 0 | 4 | i
CN(C)c1ccc2c(c1)OC(N)=C(C#N)C2c1cccc(F)c1 (stereo not drawn) | -0.14 | 99* | 8 | i
CC(C)CNC(=S)N(Cc1ccco1)Cc1cc2cc3c(cc2[nH]c1=O)OCCO3 | -0.17 | -1 | 33* | i
